Our source for the solubility, Activity and Ki values is ChEMBL document CHEMBL4145519, “Structural investigations on coumarins leading to chromeno[4,3-c]pyrazol-4-ones and pyrano[4,3-c]pyrazol-4-ones: New scaffolds for the design of the tumor-associated carbonic anhydrase isoforms IX and XII” (Eur J Med Chem, 2018).

pKi: −log10 of the molar value. Calls of active or inactive are those of the source. The calls are words filed in the database; no cut-off is given here. A value given as a limit tells only on which side of the number the result lay.

What is called pKi is the negative decadic logarithm of the Ki, by convention in mol/L.

Carbonic anhydrase 12, sequence (O43570 whole entry): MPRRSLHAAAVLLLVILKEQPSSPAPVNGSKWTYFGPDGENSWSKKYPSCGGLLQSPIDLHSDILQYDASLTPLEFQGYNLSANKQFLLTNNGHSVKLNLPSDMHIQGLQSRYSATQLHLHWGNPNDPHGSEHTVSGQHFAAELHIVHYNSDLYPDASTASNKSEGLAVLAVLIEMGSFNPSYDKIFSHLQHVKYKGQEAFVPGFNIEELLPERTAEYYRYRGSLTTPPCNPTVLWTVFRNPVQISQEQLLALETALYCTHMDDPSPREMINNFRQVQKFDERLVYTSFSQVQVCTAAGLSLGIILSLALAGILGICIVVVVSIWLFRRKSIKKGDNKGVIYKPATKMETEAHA
Carbonic anhydrase 1, sequence (P00915 whole entry): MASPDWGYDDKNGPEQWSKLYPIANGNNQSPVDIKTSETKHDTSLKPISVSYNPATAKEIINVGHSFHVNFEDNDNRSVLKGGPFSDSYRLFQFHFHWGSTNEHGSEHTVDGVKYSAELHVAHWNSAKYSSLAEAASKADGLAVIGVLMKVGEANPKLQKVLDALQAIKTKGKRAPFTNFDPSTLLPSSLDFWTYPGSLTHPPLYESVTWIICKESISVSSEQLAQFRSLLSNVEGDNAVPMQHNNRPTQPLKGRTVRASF

Test system in the first series: not listed separately
As to the kind of experiment: Solubility of the compounds at 300 uM. In kind it is physicochemical.
Turning to `Cc1ccc(-n2nc(C)c3c(=O)oc4ccccc4c32)cc1`, the solubility result was “Insoluble”.

The subject of a further series is HT-29. As to the kind of experiment: Antiproliferative activity against human HT-29 cells at 30 to 100 uM after 48 hrs under normoxic conditions by MTT assay. Type of series: functional, cell-based. The essentials:
(§1)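 HT-29 colon cancer cells in DMEM high glucose with 20% FBS were seeded at 1·10^4/well. After 24 h they were exposed to 0–300 μM compound for 16, 48 or 72 h in air (20% O2, 5% CO2, 37 °C). MTT (1 mg/ml) was added for 30 min, formazan dissolved in DMSO and read at 550 nm. Viability is relative to untreated control (100%). Quadruplicates on ≥3 cell batches, mean ± SEM.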
(In general: Tetrazolium dyes change colour on reduction, which living cells bring about.)
Regarding `Cc1ccc(-n2nc(C)c3c(=O)oc4ccccc4c32)cc1`, the outcome was Active.

For another series, the target named is Carbonic anhydrase 9 (Homo sapiens, UniProt Q16790). In words: Inhibition of human CA9 after 15 mins by stopped-flow CO2 hydration assay.
`Cc1nn(-c2ccccc2)c2c1c(=O)oc1ccc([N+](=O)[O-])cc12`: the pKi was 7.57.

`CC(=O)c1c(O)c2ccccc2oc1=O` showed a pKi of 7.44. The pKi values of the last two molecules are within 0.2 log units of each other.

In the case of `Cc1nn(-c2ccccc2)c2c1c(=O)oc1ccc(N(C)C)cc12`, the pKi was 7.23.

Regarding `Cc1nn(-c2ccccc2)c2c1c(=O)oc1ccc(NCc3ccccc3)cc12`, the pKi was 7.42.

`Cc1c2c(=O)oc3ccc(Br)cc3c2nn1-c1ccccc1` gave a pKi of 7.60.

Molecule `CC(=O)c1cc2cc([N+](=O)[O-])ccc2oc1=O` showed a pKi of 7.35.

For the molecule `O=c1oc2ccccc2c2nn(-c3ccccc3)cc12`, the pKi is 7.42.

In turn, `CC(=O)Nc1ccc2oc(=O)c3c(C)nn(-c4ccccc4)c3c2c1` gave a pKi of 7.57. This pKi and that of the molecule before are within 0.2 log units of each other.

Regarding `Cn1nc2c(c1Cc1ccccc1)c(=O)oc1ccccc12`, the pKi was 6.26.

In the case of `Cc1nn(-c2ccccc2)c2c1c(=O)oc1ccc(N)cc12`, the pKi is 7.46.

For `Cc1nn(-c2ccccc2)c2c1c(=O)oc1cc(Cl)c([N+](=O)[O-])cc12`, the pKi was 6.10.

In turn, `CNc1ccc2oc(=O)c3c(C)nn(-c4ccccc4)c3c2c1` had a pKi of 7.29.

Regarding `Cc1nn(-c2ccccc2)c2c1c(=O)oc1cc(Cl)ccc12`, the pKi was 7.24. The pKi values of the last two molecules are within 0.2 log units of each other.

`Cc1nn(Cc2ccccc2)c2c1c(=O)oc1ccccc12`: the pKi was 6.43.

Consider `Cc1nn(-c2ccc(C(=O)O)cc2)c2c1c(=O)oc1ccccc12`, for which the pKi is 5.71.

Molecule `COc1c(C(C)=O)c(=O)oc2ccc(Br)cc12` gave a pKi of 7.04.

Molecule `Cc1c2c(=O)oc3ccccc3c2nn1-c1ccccc1` had a pKi of 7.42.

The target in a further series is Carbonic anhydrase 2 (Homo sapiens, UniProt P00918). As to the kind of experiment: Inhibition of human CA2 after 15 mins by stopped-flow CO2 hydration assay.
With `Cc1nn(-c2ccccc2)c2c1c(=O)oc1ccc([N+](=O)[O-])cc12`, the pKi is less than 5.00.

For `CC(=O)c1c(O)c2ccccc2oc1=O`, the pKi is less than 5.00.

With `Cc1nn(-c2ccccc2)c2c1c(=O)oc1ccc(N(C)C)cc12`, the pKi is less than 5.00.

With `Cc1nn(-c2ccccc2)c2c1c(=O)oc1ccc(NCc3ccccc3)cc12`, the pKi is less than 5.00.

Molecule `Cc1c2c(=O)oc3ccc(Br)cc3c2nn1-c1ccccc1` showed a pKi of less than 5.00.

Molecule `CC(=O)c1cc2cc([N+](=O)[O-])ccc2oc1=O` gave a pKi of less than 5.00.

`O=c1oc2ccccc2c2nn(-c3ccccc3)cc12` had a pKi of less than 5.00.

For the molecule `CC(=O)Nc1ccc2oc(=O)c3c(C)nn(-c4ccccc4)c3c2c1`, the pKi was less than 5.00.

Regarding `Cn1nc2c(c1Cc1ccccc1)c(=O)oc1ccccc12`, the pKi is less than 5.00.

In turn, `Cc1nn(-c2ccccc2)c2c1c(=O)oc1ccc(N)cc12` had a pKi of less than 5.00.

With `Cc1nn(-c2ccccc2)c2c1c(=O)oc1cc(Cl)c([N+](=O)[O-])cc12`, the pKi is less than 5.00.

Take `CNc1ccc2oc(=O)c3c(C)nn(-c4ccccc4)c3c2c1`: the pKi is less than 5.00.

With `Cc1nn(-c2ccccc2)c2c1c(=O)oc1cc(Cl)ccc12`, the pKi is less than 5.00.

Consider `Cc1nn(Cc2ccccc2)c2c1c(=O)oc1ccccc12`, for which the pKi is less than 5.00.

For `Cc1nn(-c2ccc(C(=O)O)cc2)c2c1c(=O)oc1ccccc12`, the pKi was less than 5.00.

In turn, `Cc1ccc(-n2nc(C)c3c(=O)oc4ccccc4c32)cc1` showed a pKi of less than 5.00.

`COc1c(C(C)=O)c(=O)oc2ccc(Br)cc12` had a pKi of less than 5.00.

In the case of `Cc1c2c(=O)oc3ccccc3c2nn1-c1ccccc1`, the pKi is less than 5.00.

A further series addresses Carbonic anhydrase 1 (Homo sapiens, UniProt P00915). As to the kind of experiment: Inhibition of human CA1 after 15 mins by stopped-flow CO2 hydration assay.
Molecule `Cc1nn(-c2ccccc2)c2c1c(=O)oc1ccc([N+](=O)[O-])cc12` showed a negative-log Ki (pKi) of less than 5.00.

Molecule `CC(=O)c1c(O)c2ccccc2oc1=O` had a pKi of less than 5.00.

`Cc1nn(-c2ccccc2)c2c1c(=O)oc1ccc(N(C)C)cc12` had a pKi of less than 5.00.

Consider `Cc1nn(-c2ccccc2)c2c1c(=O)oc1ccc(NCc3ccccc3)cc12`, for which the pKi is less than 5.00.

`Cc1c2c(=O)oc3ccc(Br)cc3c2nn1-c1ccccc1` showed a pKi of less than 5.00.

In the case of `CC(=O)c1cc2cc([N+](=O)[O-])ccc2oc1=O`, the pKi was less than 5.00.

Consider `O=c1oc2ccccc2c2nn(-c3ccccc3)cc12`, for which the pKi was less than 5.00.

As to `CC(=O)Nc1ccc2oc(=O)c3c(C)nn(-c4ccccc4)c3c2c1`, the negative logarithm of the Ki (pKi) was less than 5.00.

Turning to `Cn1nc2c(c1Cc1ccccc1)c(=O)oc1ccccc12`, the pKi is less than 5.00.

`Cc1nn(-c2ccccc2)c2c1c(=O)oc1ccc(N)cc12` showed a pKi of less than 5.00.

Regarding `Cc1nn(-c2ccccc2)c2c1c(=O)oc1cc(Cl)c([N+](=O)[O-])cc12`, the pKi was less than 5.00.

Take `CNc1ccc2oc(=O)c3c(C)nn(-c4ccccc4)c3c2c1`: the pKi is less than 5.00.

As to `Cc1nn(-c2ccccc2)c2c1c(=O)oc1cc(Cl)ccc12`, the pKi was less than 5.00.

In turn, `Cc1nn(Cc2ccccc2)c2c1c(=O)oc1ccccc12` gave a pKi of less than 5.00.

In the case of `Cc1nn(-c2ccc(C(=O)O)cc2)c2c1c(=O)oc1ccccc12`, the pKi was less than 5.00.

Regarding `Cc1ccc(-n2nc(C)c3c(=O)oc4ccccc4c32)cc1`, the pKi was less than 5.00.

For `COc1c(C(C)=O)c(=O)oc2ccc(Br)cc12`, the pKi is less than 5.00.

Molecule `Cc1c2c(=O)oc3ccccc3c2nn1-c1ccccc1` showed a pKi of less than 5.00.

The next series has as its system HT-29. As to the kind of experiment: Antiproliferative activity against human HT-29 cells at 30 to 300 uM after 72 hrs under hypoxic conditions by MTT assay. Type of series: functional, cell-based. The essentials:
(§2)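 Hypoxic workstation at 0.1% O2, 5% CO2 and residual N2. HT-29 cells (DMEM high glucose, 20% FBS; 1·10^4/well) were treated 24 h post-plating with 0–300 μM compound for 16, 48 or 72 h. Viability was measured by MTT reduction (1 mg/ml, 30 min, 37 °C; DMSO-dissolved formazan, A550) and expressed as % of untreated control. Quadruplicates, ≥3 batches, mean ± SEM.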
For `Cc1nn(-c2ccccc2)c2c1c(=O)oc1ccc(N)cc12`, the outcome was Active.

The subject of the next series is HT-29. In words: Antiproliferative activity against human HT-29 cells at 30 to 300 uM after 48 hrs under hypoxic conditions by MTT assay. Type of series: functional, cell-based. Put shortly: as §2
With `Cc1nn(-c2ccccc2)c2c1c(=O)oc1ccc([N+](=O)[O-])cc12`, the result was Active.

`Cc1nn(-c2ccccc2)c2c1c(=O)oc1ccc(N)cc12`: the result was Active.

The subject of the next series is HT-29. As to the kind of experiment: Antiproliferative activity against human HT-29 cells at 30 to 100 uM after 16 hrs under normoxic conditions by MTT assay. Type of series: functional, cell-based. Put shortly:
as §1
Take `Cc1ccc(-n2nc(C)c3c(=O)oc4ccccc4c32)cc1`: the outcome was Active.

A further series has as its system HT-29. In words: Antiproliferative activity against human HT-29 cells after 16 hrs under normoxic conditions by MTT assay. In kind it is functional, cell-based. Put shortly:
as §1
Consider `Cc1nn(-c2ccccc2)c2c1c(=O)oc1ccc([N+](=O)[O-])cc12`, for which the Activity entry is “Dose-dependent effect”.

The next series has as its target Carbonic anhydrase 12 (Homo sapiens, UniProt O43570). As to the kind of experiment: Inhibition of human CA12 after 15 mins by stopped-flow CO2 hydration assay.
Molecule `Cc1nn(-c2ccccc2)c2c1c(=O)oc1ccc([N+](=O)[O-])cc12` showed a pKi of less than 5.00.

In turn, `CC(=O)c1c(O)c2ccccc2oc1=O` showed a pKi of 6.34.

Take `Cc1nn(-c2ccccc2)c2c1c(=O)oc1ccc(N(C)C)cc12`: the pKi is 6.44.

Molecule `Cc1nn(-c2ccccc2)c2c1c(=O)oc1ccc(NCc3ccccc3)cc12` showed a pKi of 6.44.

`Cc1c2c(=O)oc3ccc(Br)cc3c2nn1-c1ccccc1` showed a negative logarithm of the Ki (pKi) of less than 5.00.

The molecule `CC(=O)c1cc2cc([N+](=O)[O-])ccc2oc1=O` had a pKi of 6.16.

For `O=c1oc2ccccc2c2nn(-c3ccccc3)cc12`, the pKi is less than 5.00.

On to `CC(=O)Nc1ccc2oc(=O)c3c(C)nn(-c4ccccc4)c3c2c1`, for which the pKi is 6.19.

Regarding `Cn1nc2c(c1Cc1ccccc1)c(=O)oc1ccccc12`, the pKi is 7.48.

Take `Cc1nn(-c2ccccc2)c2c1c(=O)oc1ccc(N)cc12`: the pKi is less than 5.00.

Take `Cc1nn(-c2ccccc2)c2c1c(=O)oc1cc(Cl)c([N+](=O)[O-])cc12`: the pKi is 5.22.

On to `CNc1ccc2oc(=O)c3c(C)nn(-c4ccccc4)c3c2c1`, for which the pKi was 6.13.

As to `Cc1nn(-c2ccccc2)c2c1c(=O)oc1cc(Cl)ccc12`, the negative logarithm of the Ki (pKi) is 6.09. This pKi and that of the molecule before are within 0.2 log units of each other.

For the molecule `Cc1nn(Cc2ccccc2)c2c1c(=O)oc1ccccc12`, the pKi was 6.14.

Take `Cc1nn(-c2ccc(C(=O)O)cc2)c2c1c(=O)oc1ccccc12`: the pKi is 7.61.

Turning to `Cc1ccc(-n2nc(C)c3c(=O)oc4ccccc4c32)cc1`, the pKi was less than 5.00.

In turn, `COc1c(C(C)=O)c(=O)oc2ccc(Br)cc12` had a pKi of 6.15.

On to `Cc1c2c(=O)oc3ccccc3c2nn1-c1ccccc1`, for which the pKi is 6.23. This pKi and that of the molecule before are within 0.2 log units of each other.

Another series concerns HT-29. As to the kind of experiment: Antiproliferative activity against human HT-29 cells at 30 to 300 uM after 48 hrs under normoxic conditions by MTT assay. In kind it is functional, cell-based. Put shortly: as §1
Take `Cc1nn(-c2ccccc2)c2c1c(=O)oc1ccc([N+](=O)[O-])cc12`: the result was Active.

With `Cc1nn(-c2ccccc2)c2c1c(=O)oc1ccc(N)cc12`, the outcome was Active.

The test system of another series is HT-29. In words: Antiproliferative activity against human HT-29 cells at 30 to 300 uM after 16 hrs under normoxic conditions by MTT assay. In kind it is functional, cell-based. The essentials: as §1
For the molecule `Cc1nn(-c2ccccc2)c2c1c(=O)oc1ccc(N)cc12`, the outcome was Active.
